Measurements collected from several papers.
Lines come from different studies, so protocols differ. pIC50: −log10 of the molar value.
HDAC6: Protein deacetylase HDAC6 (HDAC6, Homo sapiens, UniProt Q9UBN7)
CDK7 with cyclin H: Cyclin-dependent kinase 7, with cyclin H (CDK7, Homo sapiens, UniProt P50613)
F2: Prothrombin (F2, Homo sapiens, UniProt P00734)
MEP1B: Meprin A subunit beta (MEP1B, Homo sapiens, UniProt Q16820)
KCNK9: Potassium channel subfamily K member 9 (KCNK9, Homo sapiens, UniProt Q9NPC2)
Dihydroorotate dehydrogenase, mitochondrial, putative: Dihydroorotate dehydrogenase, mitochondrial, putative (Plasmodium vivax, UniProt A5K1N1)
PDE4D: 3',5'-cyclic-AMP phosphodiesterase 4D (PDE4D, Homo sapiens, UniProt Q08499)
GRM7: Metabotropic glutamate receptor 7 (GRM7, Homo sapiens, UniProt Q14831)

For `CNC(=O)[C@H](Cc1ccccc1)NC(=O)[C@H](CC(C)C)[C@H](CSc1cccs1)C(=O)NO`, the pIC50 was 7.34 (Disintegrin and metalloproteinase domain-containing protein 8 (Homo sapiens, UniProt P78325); enzyme activity, inhibitor, fluorescence).
For `CN(C)CC#Cc1ccc2[nH]c3c(c2c1)-c1nc(N)ncc1CCC3`, the pIC50 was under 5.00 (Cyclin-dependent kinase 7 (CDK7, Homo sapiens, UniProt P50613); enzyme activity, inhibitor, radiometric).
`CCCC[C@H](NC(=O)[C@H](C)c1c(C)[nH]c2ccc(O)cc12)c1ncc(-c2cc3ccccc3nc2OC)[nH]1` gave a pIC50 of under 4.35 (HDAC6; enzyme activity, inhibitor).
The pIC50 of `CC(C)Cc1ncc(Cc2ccc(O)cc2)[nH]c1=O` is reported as 5.41 (Calpain-1 catalytic subunit (CAPN1, Homo sapiens, UniProt P07384); enzyme activity, inhibitor).
`C=CC(=O)Nc1ccc(N2CCC[C@@H](Nc3ncc(Cl)c(-c4c[nH]c5ccccc45)n3)C2)c(F)c1` gave a pIC50 of 6.50 (CDK7 with cyclin H; enzyme activity, inhibitor, FRET).
`CC(C)=CCC[C@@H](C)c1ccc(C)c(O)c1` has a pIC50 of 4.38 (UDP-glucuronosyltransferase 2B7 (UGT2B7, Homo sapiens, UniProt P16662); enzyme activity, inhibitor; 1 h).
The pIC50 of `Cc1nc2ccccc2c(=O)n1NC(=O)CSc1nc2ccccc2c(=O)n1-c1ccccc1` is reported as 5.30 (F2; enzyme activity, inhibitor).
`COc1c(C(=O)/C=C(\O)c2ccccc2)ccc2occc12` has a pIC50 of under 4.00 (CDK7 with cyclin H; enzyme activity, inhibitor, ADP detection).
With `CC(C)(C)n1nc(-c2ccc3nc(OC4CC4)ccc3c2)c(C(N)=O)c1N` the pIC50 was under 5.00 (Mitogen-activated protein kinase 1 (MAPK1, Homo sapiens, UniProt P28482); cell-free assay).
The pIC50 of `Cc1nc2ccccc2n1Cc1cc(F)c(C(=O)NO)c(F)c1` is reported as 6.02 (HDAC6; enzyme activity, inhibitor).
`O=C(CCN(Cc1ccncc1)Cc1ccc2c(c1)OCO2)NO` has a pIC50 of 5.09 (MEP1B; enzyme activity, inhibitor).
`COc1cc(N2CCN(C)CC2)ccc1Nc1ncc2c(n1)N(C)c1ccccc1C(=O)N2` gave a pIC50 of 5.92 (Mitogen-activated protein kinase 7 (MAPK7, Homo sapiens, UniProt Q13164); enzyme activity, inhibitor, radiometric).
`O=C(CCN(Cc1ccc(Cl)cc1F)Cc1ccc(Cl)c(O)c1F)NO` has a pIC50 of 6.56 (MEP1B; enzyme activity, inhibitor).
The pIC50 of `O=C(Nc1cccnc1)N1CCC(Cc2cccc(Oc3ccc(C(F)(F)F)cn3)c2)CC1` is reported as under 5.00 (Liver carboxylesterase 1 (CES1, Homo sapiens, UniProt P23141); enzyme activity, inhibitor).
`COC(=O)C1=C(C)NC(C)=C(C(=O)OCCN(C)Cc2ccccc2)C1c1cccc([N+](=O)[O-])c1` (stereo not drawn) gave a pIC50 of under 4.52 (KCNK9; ion flux, inhibitor).
The pIC50 of `Cc1nc(NC2CCc3cc(Br)ccc3C2)c2c(C)noc2n1` (stereo not drawn) is reported as 6.82 (Dihydroorotate dehydrogenase, mitochondrial, putative; enzyme activity, inhibitor, absorbance).
The pIC50 of `COc1cc(NCC(=O)Nn2c(C)nc3ccc(Cl)cc3c2=O)cc(OC)c1OC` is reported as 4.20 (F2; enzyme activity, inhibitor).
With `COCCOC(=O)C1=C(C)NC(C)=C(C(=O)OC(C)C)C1c1cccc([N+](=O)[O-])c1` (stereo not drawn) the pIC50 was 4.76 (Potassium channel subfamily K member 18 (KCNK18, Homo sapiens, UniProt Q7Z418); ion flux, inhibitor).
The pIC50 of `CC/C=C\C/C=C\C/C=C\C/C=C\C/C=C\CCCC(=O)O` is reported as under 4.00 (DNA-directed DNA polymerase (Enterobacteria phage T4, UniProt P04415); enzyme activity, inhibitor).
`CCOC(=O)C1=C(C)NC(C)=C(C(=O)OC)C1c1cccc([N+](=O)[O-])c1` (stereo not drawn) gave a pIC50 of under 4.52 (KCNK9; ion flux, inhibitor).
`O=C(NO)c1ccc(Cn2c(C(F)(F)F)nc3ccccc32)cc1` has a pIC50 of 8.00 (HDAC6; enzyme activity, inhibitor).
`CC[C@H](C)[C@H](NC(C)=O)C(=O)N[C@@H](CCC(=O)O)C(=O)N[C@H](C(=O)N[C@H](C=O)CC(=O)O)[C@@H](C)O` has a pIC50 of 7.90 (Caspase-10 (CASP10, Homo sapiens, UniProt Q92851); enzyme activity, inhibitor).
For `Cc1nc2ccc(Cl)cc2c(=O)n1NC(=O)CCl`, the pIC50 was 4.08 (F2; enzyme activity, inhibitor).
The pIC50 of `O=C(O)[C@H]1O[C@@H](O[C@H]2[C@H](O)[C@@H](NS(=O)(=O)O)[C@@H](OCCNS(=O)(=O)O)O[C@@H]2COS(=O)(=O)O)[C@H](O)[C@@H](O)[C@@H]1O[C@H]1O[C@H](COS(=O)(=O)O)[C@@H](O)[C@H](O)[C@H]1NS(=O)(=O)O` is reported as under 5.70 (Coagulation factor X (F10, Bos taurus, UniProt P00743); enzyme activity, inhibitor, absorbance).
`Cc1ccc(-c2ccc(O)cc2)c(C(=C2C=CC(=O)C=C2)c2ccc(O)cc2)c1C#Cc1ccc(O)cc1` has a pIC50 of 6.76 (PDE4D; enzyme activity, inhibitor).
`COc1ccc2c(Oc3ccc4c(C(=O)Nc5ccccc5N)cccc4c3)ccnc2c1` gave a pIC50 of under 6.30 (Tyrosine-protein kinase SYK (SYK, Homo sapiens, UniProt P43405); enzyme activity, inhibitor).
For `COc1ccc(-c2noc(-c3cc(Cl)ccc3-n3cncn3)n2)c(F)c1OC`, the pIC50 was under 4.52 (GRM7; calcium signal, antagonist).
With `CNCCCOc1cc2nc(N3CCCN(C)CC3)nc(NC3CCN(C)CC3)c2cc1OC` the pIC50 was 7.35 (Histone-lysine N-methyltransferase EHMT2 (EHMT2, Homo sapiens, UniProt Q96KQ7); enzyme activity, inhibitor).
`CCCON(Cc1ccc(C(=O)NO)cc1)C(=O)Nc1ccccc1` has a pIC50 of 7.70 (HDAC6; enzyme activity, inhibitor, fluorescence).
With `COc1ccc(-c2coc(-c3cc(OC(F)(F)F)ccc3-n3cncn3)n2)cc1OC` the pIC50 was under 5.00 (GRM7; calcium signal, antagonist).
With `O=c1cc(-c2ccccc2)oc2ccc3ccccc3c12` the pIC50 was 5.53 (CDK7 with cyclin H; enzyme activity, inhibitor, ADP detection).
`Cc1nc(Nc2ccc(C(F)(F)F)cc2)c2c(C(F)(F)F)noc2n1` has a pIC50 of 7.12 (Dihydroorotate dehydrogenase, mitochondrial, putative; enzyme activity, inhibitor, absorbance).
`COc1cc(/C=C2\SC(=O)NC2=O)cc(F)c1OCCNc1nc2c(cnn2C2CCCC2)c(=O)[nH]1` gave a pIC50 of 6.12 (PDE4D; enzyme activity, inhibitor).
With `O=C(CCN(Cc1ccc2c(c1)OCO2)Cc1ccc(Cl)c(O)c1F)NO` the pIC50 was 6.84 (MEP1B; enzyme activity, inhibitor).
`COc1ccc(C2=NN(C3CCCCCC3)C(=O)[C@@H]3CC=CC[C@H]23)cc1-c1ccc(C(=O)NCC(N)=O)cc1` (relative stereo) gave a pIC50 of 6.60 (PDE4D; enzyme activity, inhibitor).
For `CCc1ccc(/C=N/n2c(C)nc3ccc(C)cc3c2=O)s1`, the pIC50 was 3.57 (F2; enzyme activity, inhibitor).
`O=C(N[C@@H](Cc1c[nH]c2ccccc12)C(=O)O)c1ccc(Cl)cc1` gave a pIC50 of under 4.60 (Free fatty acid receptor 3 (FFAR3, Homo sapiens, UniProt O14843); calcium signal, antagonist).
`CC#Cc1cncc(-c2ccc3c(c2)[C@@]2(N=C(C)C(N)=N2)[C@]2(CC[C@H](OC)CC2)C3)c1` has a pIC50 of 4.79 (Cathepsin D (CTSD, Homo sapiens, UniProt P07339); enzyme activity, inhibitor).
`N#Cc1nc(NCc2cccc(-c3cc4ccccc4n3S(=O)(=O)c3ccccc3)c2)c2ncn(CCCO)c2n1` has a pIC50 of under 4.82 (Cathepsin B-like cysteine protease (Trypanosoma brucei, UniProt Q6R7Z5); enzyme activity, inhibitor).
The pIC50 of `Cc1nc2ccc(Br)cc2c(=O)n1/N=C/c1ccc(C(=O)O)cc1` is reported as 4.31 (F2; enzyme activity, inhibitor).
`C=CC(=O)Nc1ccc(N2CCC[C@@H](Nc3ncc(Cl)c(-c4c[nH]c5ccccc45)n3)C2)cc1C` gave a pIC50 of 6.71 (CDK7 with cyclin H; enzyme activity, inhibitor, FRET).
For `CC(C)C[C@H](NC(=O)[C@H](CCC(=O)O)NC(=O)[C@@H](NC(=O)[C@H](CO)NC(=O)[C@H](CCCCN)NC(=O)[C@H](CCC(N)=O)NC(=O)[C@H](Cc1ccc(O)cc1)NC(=O)[C@H](CCCNC(=N)N)NC(=O)[C@@H](N)CCCNC(=N)N)[C@@H](C)O)C(=O)O`, the pIC50 was 7.00 (Antigen peptide transporter 1/Antigen peptide transporter 2 (Homo sapiens, UniProt Q03518+Q03519); ligand displacement).
